Reference: ChEMBL document CHEMBL1671746, “TelA contributes to the innate resistance of Listeria monocytogenes to nisin and other cell wall-acting antibiotics” (2010)
Converted amounts (≈) assume the structure as drawn. Bridge positions count the residues as written; N and C are the ends. Square brackets hold non-standard residues; d marks the D form. Peptide text beside a SMILES is read from it. * marks the point of attachment. Ileψ(thiazoline)Cys = CC[C@H](C)[C@H](N)C1=N[C@H](C(=O)*)CS1; dOrn = NCCC[C@@H](N)C(=O)O

Key:
Format in all cases: functional
Listeria monocytogenes [1] = assay: Ratio of MIC wild-type Listeria monocytogenes EGD-e Serovar 1/2a to MIC for telA-deficient Listeria monocytogenes EGD-e Serovar 1/2a
Summary of the method: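 Both MICs come from the TSB-YE 2-fold broth microdilution (10^5 CFU/ml; 20 h for purified nisin A, 16 h for others). The ratio compares the parent EGDe MIC with the ΔtelA MIC.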

Listeria monocytogenes [2] = assay: Antibacterial activity against 10^5 CFU/ml wild-type Listeria monocytogenes EGD-e Serovar 1/2a after 16 hrs by two fold serial dilution method
Summary of the method: (§1)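 Broth microdilution in TSB-YE: 2-fold serial dilutions of antimicrobial mixed 1:1 with target cells at 10^5 CFU/ml. Incubated 20 h for HPLC-purified nisin A, 16 h for other antimicrobials. MIC is the lowest concentration giving no visible growth. For nisin and gallidermin, the μg/ml value is converted from a μM value.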

Listeria monocytogenes [3] = assay: Antibacterial activity against 10^5 CFU/ml telA-deficient Listeria monocytogenes EGD-e Serovar 1/2a after 16 hrs by two fold serial dilution method; summary of the method: as §1
Listeria monocytogenes [4] = assay: Antibacterial activity against 10^7 CFU/ml telA-deficient Listeria monocytogenes EGD-e Serovar 1/2a at 10 ug after 16 hrs by disk diffusion assay; conditions: read-out: IZ
Summary of the method: (§2)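 Stationary-phase (16 h) cultures were diluted to 10^7 CFU/ml and swabbed onto TSA-YE. 6-mm disks carrying a single antibiotic were laid on the agar. Zones of inhibition were measured after overnight (16 h) growth.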

Listeria monocytogenes [5] = assay: Antibacterial activity against 10^7 CFU/ml wild-type Listeria monocytogenes EGD-e Serovar 1/2a […] after 16 hrs by disk diffusion assay; conditions: read-out: IZ; summary of the method: as §2
Listeria monocytogenes [6] = assay: Antibacterial activity against 10^7 CFU/ml wild-type Listeria monocytogenes EGD-e Serovar 1/2a at 30 ug after 16 hrs by disk diffusion assay; conditions: read-out: IZ; summary of the method: as §2
Listeria monocytogenes [7] = assay: Antibacterial activity against 10^7 CFU/ml telA-deficient Listeria monocytogenes EGD-e Serovar 1/2a at 30 ug after 16 hrs by disk diffusion assay; conditions: read-out: IZ; summary of the method: as §2
Listeria monocytogenes [8] = assay: Antibacterial activity against 10^7 CFU/ml wild-type Listeria monocytogenes EGD-e Serovar 1/2a at 5 ug after 16 hrs by disk diffusion assay; conditions: read-out: IZ; summary of the method: as §2
Listeria monocytogenes [9] = assay: Antibacterial activity against 10^7 CFU/ml telA-deficient Listeria monocytogenes EGD-e Serovar 1/2a at 5 ug after 16 hrs by disk diffusion assay; conditions: read-out: IZ; summary of the method: as §2
Listeria monocytogenes [10] = assay: Antibacterial activity against 10^7 CFU/ml telA-deficient Listeria monocytogenes EGD-e Serovar 1/2a […] after 16 hrs by disk diffusion assay; conditions: read-out: IZ
Summary of the method: (§3)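 Stationary-phase (16 h) cultures diluted to 10^7 CFU/ml and swabbed onto TSA-YE agar. Six-millimetre disks infused with antibiotic placed on plates. Inhibition zones measured after overnight (16 h) growth. Strains grown at 37°C in tryptic soy broth with yeast extract.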

Listeria monocytogenes [11] = assay: Antibacterial activity against 10^7 CFU/ml wild-type Listeria monocytogenes EGD-e Serovar 1/2a at 1 ug after 16 hrs by disk diffusion assay; conditions: read-out: IZ; summary of the method: as §3

Compound	MIC (Listeria monocytogenes [2])	MIC (Listeria monocytogenes [3])	fold change (FC) (Listeria monocytogenes [1])	zone of inhibition at 30 µg/disc (Listeria monocytogenes [6])	zone of inhibition at 30 µg/disc (Listeria monocytogenes [7])	other results
CC[C@H](C)[C@H](N)C1=N[C@H](C(=O)N[C@@H](CC(C)C)C(=O)N[C@H](CCC(=O)O)C(=O)N[C@H](C(=O)N[C@H]2CCCCNC(=O)[C@H](CC(N)=O)NC(=O)[C@@H](CC(=O)O)NC(=O)[C@H](Cc3cnc[nH]3)NC(=O)[C@@H](Cc3ccccc3)NC(=O)[C@H]([C@@H](C)CC)NC(=O)[C@@H](CCCN)NC2=O)[C@@H](C)CC)CS1 [BACITRACIN] ({Ileψ(thiazoline)Cys}-L[dE]IK[dOrn]I[dF]H[dD]N; lactam 4-C)	256 µg/mL (≈ 180 µM)	128 µg/mL (≈ 90 µM)	2	–	–	zone of inhibition at 10 µg/disc (Listeria monocytogenes [4]): 15.1 mm; zone of inhibition at 10 µg/disc (Listeria monocytogenes [5]): 12.5 mm
C/C=C(/NC(=O)[C@H](CCCCN)NC(=O)[C@H](C)NC(=O)[C@H]1CS[C@@H](C)[C@@H](NC(=O)[C@H]2CSC[C@@H](NC(=O)[C@H](C)NC(=O)[C@@H](N)[C@@H](C)CC)C(=O)N[C@@H](CCCCN)C(=O)N[C@@H](Cc3ccccc3)C(=O)N[C@@H](CC(C)C)C(=O)N2)C(=O)N2CCC[C@H]2C(=O)NCC(=O)N1)C(=O)NCC(=O)N[C@@H]1CSC[C@H]2NC(=O)[C@H](Cc3ccc(O)cc3)NC(=O)[C@@H](CS/C=C/NC2=O)NC(=O)[C@H](CC(N)=O)NC(=O)[C@H](Cc2ccccc2)NC1=O [GALLIDERMIN]	1.97 µg/mL (≈ 0.91 µM)	0.246 µg/mL (≈ 0.114 µM)	8	–	–	–
COc1cccc(OC)c1C(=O)N[C@@H]1C(=O)N2[C@@H]1SC(C)(C)[C@@H]2C(=O)O [METHICILLIN]	–	–	–	–	–	zone of inhibition at 5 µg/disc (Listeria monocytogenes [8]): 25.6 mm; zone of inhibition at 5 µg/disc (Listeria monocytogenes [9]): 26.7 mm
Cc1onc(-c2ccccc2)c1C(=O)N[C@@H]1C(=O)N2[C@@H]1SC(C)(C)[C@@H]2C(=O)O [OXACILLIN]	–	–	–	–	–	zone of inhibition at 1 µg/disc (Listeria monocytogenes [10]): 12.3 mm; zone of inhibition at 1 µg/disc (Listeria monocytogenes [11]): 10.7 mm

Second part, led by results:

MIC (Listeria monocytogenes [2])	MIC (Listeria monocytogenes [3])	Compound	fold change (FC) (Listeria monocytogenes [1])	zone of inhibition at 30 µg/disc (Listeria monocytogenes [6])	zone of inhibition at 30 µg/disc (Listeria monocytogenes [7])	other results
2 µg/mL (≈ 4.39 µM)	1 µg/mL (≈ 2.2 µM)	CO/N=C(\C(=O)N[C@@H]1C(=O)N2C(C(=O)O)=C(COC(C)=O)CS[C@H]12)c1csc(N)n1 [CEFOTAXIME]	2	21.3 mm	23.7 mm	–
2.87 µg/mL (≈ 6.76 µM)	1.44 µg/mL (≈ 3.39 µM)	CO/N=C(\C(=O)N[C@@H]1C(=O)N2C(C(=O)O)=C(COC(N)=O)CS[C@H]12)c1ccco1 [CEFUROXIME]	2	21.1 mm	24.4 mm	–
